The structures appear in SMILES notation. The campaign covered roughly 2,500 compounds. About 460 (18%) were called active.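 How the source made its calls: active means mean activation above a cutoff of low control average plus 3 SD from the earlier screen (cut at about 12% in these data); inactive means the rest.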 A selection follows.

We go through 90 compounds from PubChem BioAssay AID504382 (The Scripps Research Institute Molecular Screening Center, 2011).

The assay in a line: compound fluorescence interference without thin filaments, confirmation, artefact control for cardiac RTF calcium sensitizer project, biochemical (AID 504382). To be noted: IANBD fluorescence interference counterscreen, buffer, EC20 Ca2+; at 7.2 µM; stronger effect = higher value; scaled: EC20 calcium 0, EC100 calcium 100. The method in brief: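 Medium: MOPS buffer, 190 mM, with KCl, MgCl2, EGTA, NTA, DTT, pH 7.20; Dosing: one dose of 7.2 µM, 0.7% DMSO; Probe or stimulus: calcium at EC20 level, 0.472 mM final; Incubation: 15 min, 25 °C; Evaluation: compound fluorescence interference relative to control well signal range; Signal: fluorescence, 480/540 nm.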
Regarding `Cc1nc(NC(=O)c2ccccc2[N+](=O)[O-])sc1C(=O)N(C)C`, the fluorescence artifact activation is 0.02% (inactive).
The result for `CN(/N=C/c1ccc(-c2ccc([N+](=O)[O-])cc2)o1)c1ccccc1` reads 9.54% (inactive); that for `O=C(NCc1ccco1)C1CC(c2c(Cl)cccc2Cl)=NO1` (stereo not given), -0.09% (inactive).
The result for `COc1ccccc1/C=C/C=C1\Oc2c(ccc(O)c2CN2CCN(CCO)CC2)C1=O` reads 11.9% (active); that for `COc1cccc2cc(-c3nc(-c4cccs4)cs3)c(=O)oc12`, -0.05% (inactive).
The result for `COc1ccc(CN2CNc3c(c(=O)n(C)c(=O)n3C)C2)cc1` reads 6.35% (inactive).
As for `O=c1c(/C=C(\O)c2ccc(F)cc2)nc2ccccc2n1-c1ccccc1`, the fluorescence artifact activation was 0.04% (inactive).
The result for `N#C/C(=C\c1ccc(N2CCOCC2)o1)C(=O)NCCc1ccccc1` reads 20.6% (active); that for `Cc1cc(C)n2nc3nc4c(cc3c2n1)CCCC4`, 28.7% (active); that for `CCC(=O)N1CCN(c2nc(C)nc3sc(C)c(C)c23)CC1`, 0.08% (inactive).
The result for `CC(=NNC(=O)c1ccncc1)c1ccc2ccccc2c1O` reads 0.08% (inactive).
The result for `COc1cccc2c1C(=O)c1c(O)c3c(c(O)c1C2=O)CC(O)(C(C)=O)CC3OC1CC(O)C(O)C(C)O1` (stereo not given) reads 24.9% (active); that for `CCOC(=O)c1c(-c2ccccc2)csc1NC(=O)/C(C#N)=C\c1ccc(O)c(OC)c1`, 0.5% (inactive).
For `Cc1[nH]nc2c1C(c1cc(Br)cs1)C(C#N)=C(N)O2` (stereo not given), the fluorescence artifact activation was 0.04% (inactive).
In the case of `O=C(CSCc1ccco1)NC1CCCC1`, the fluorescence artifact activation is 5.75% (inactive).
The result for `CC1(C)C([N+](=O)[O-])C(c2ccc(F)cc2)NC(c2ccc(F)cc2)C1[N+](=O)[O-]` (stereo not given) reads -0.04% (inactive); that for `Fc1ccc(CN2CC[C@H]3C=CCc4cccc(c43)C2)cc1`, 52.5% (active); that for `CCOC(=O)C1C(=O)NC(SCC(N)=O)=C(C#N)C1c1ccccc1OCC` (stereo not given), 0.28% (inactive).
Regarding `Cc1ccc(NC(=O)COC(=O)c2csc3c2CCC(C)C3)cc1S(=O)(=O)N1CCCCC1` (stereo not given), the fluorescence artifact activation is 1.08% (inactive).
With `COc1cc(/C=C(\C#N)c2nc3ccccc3[nH]2)ccc1O`, the fluorescence artifact activation is 0.06% (inactive).
The result for `CC(=O)Nc1cccc(NC(=O)CSc2nnc(Cc3cccn3C)n2CCc2ccccc2)c1` reads 2.41% (inactive); that for `Cc1nn(-c2ccccc2)c(N2CCCC2)c1/C=C1\N=C(c2ccc(OC(C)C)cc2)OC1=O`, 0.42% (inactive); that for `O=C1S/C(=C/c2ccc(N3CCOCC3)o2)C(=O)N1Cc1ccc(F)cc1`, 16.8% (active).
The result for `CC1CCN(c2ccc3c(c2)S(=O)(=O)c2cccc(C(=O)NCc4cccc(F)c4)c2C3=O)CC1` reads 0.09% (inactive).
The result for `CCOc1ccc(NC(=O)C2CC(=O)N=C(N)S2)cc1` (stereo not given) reads 0.11% (inactive); that for `Cc1ccc(C)c(N2CCN(C(=O)c3cc4ccccn4n3)CC2)c1`, 4.58% (inactive).
For `CCN(CC(=O)Nc1c(F)cccc1F)C(=O)CNC(=O)COc1ccccc1`, the fluorescence artifact activation is -0.06% (inactive).
The result for `COc1ccc(O)c(/C=C2/SC(=S)N(Cc3ccccc3)C2=O)c1` reads 0.17% (inactive); that for `C=CCN(C(=O)CNS(=O)(=O)c1ccccc1)C(C(=O)NCCOC)c1ccncc1` (stereo not given), 0.23% (inactive); that for `CC(=O)Nc1ccc(NC(=O)C(C)OC(=O)/C(C#N)=C/c2ccc(N(C)C)cc2)cc1` (stereo not given), 2.64% (inactive).
The result for `O=C(c1ccccc1)c1ccc(O)cc1O` reads 24.9% (active); that for `CC(C)(C)c1ccc(C(=O)NC(=S)Nc2ccc(N3CCOCC3)cc2)cc1`, 0.09% (inactive).
The result for `O=C1N(c2ccc(Cl)cc2)C(c2ccccc2)N2CCCN12` (stereo not given) reads -0.06% (inactive).
As to `CCC1(c2ccccc2)NC(=O)N(CC(=O)Nc2ccc(OC)nc2)C1=O` (stereo not given), the fluorescence artifact activation was -0.05% (inactive).
The result for `CN(C)C(CNC(=O)CSc1nc2ccccc2c(=O)n1Cc1ccco1)c1ccccc1` (stereo not given) reads -0.06% (inactive); that for `COc1ccc(/C=c2\s/c(=C/C(=O)c3ccc(C)cc3)[nH]c2=O)c(OC)c1`, 0.16% (inactive).
The result for `CCNc1nc(SCC(N)=O)nc2sc3c(c12)CCN(C)C3` reads 0.22% (inactive).
`COc1ccc(OC)c(NC(=O)c2cc(S(=O)(=O)N(C)C)ccc2N2CCCC2)c1`: the fluorescence artifact activation was 0.05% (inactive).
In the case of `CN1C(=O)/C(=C\C=C2/CCCN2C)N(C)C1=S`, the fluorescence artifact activation was 56.9% (active).
The result for `CCN(CC)c1ccc(/C=N/OCC(=O)Nc2cccc(C)c2)cc1` reads 0.61% (inactive); that for `CCOc1ccc(CNC(=O)c2ccc(Sc3ccc(Cl)cc3)c(NC(C)=O)c2)cc1`, 1.09% (inactive).
The result for `O=C(c1ccco1)N1CCN(c2ncnc3c(-c4ccc(Cl)cc4)nsc23)CC1` reads 43.5% (active).
As for `CCN(CC)C(=O)c1ccc(/C=C/c2c[nH]c3ccccc23)[n+](C)c1`, the fluorescence artifact activation is 0.26% (inactive).
The result for `CN1/C(=C\C(=O)c2ccco2)C(C)(C)c2ccccc21` reads -0.02% (inactive); that for `COCCOC(=O)/C(=C/c1ccc(OC(=O)c2ccccc2)cc1)C(C)=O`, 4.54% (inactive).
The result for `Cc1ccc(OCc2ccc(C(=O)O)o2)cc1C` reads -0.09% (inactive).
The result for `O=S(=O)(c1ccccc1Cl)N1CCC(Cc2ccccc2)CC1` reads 0.09% (inactive); that for `CC(C)OC(=O)CN1C(=O)S/C(=C/c2ccc(N3CCCCC3)o2)C1=O`, 0.64% (inactive).
As for `CN1CCc2c(sc(/N=C/c3cccs3)c2C(N)=O)C1`, the fluorescence artifact activation was -0.06% (inactive).
In the case of `C/C(=N/NC(=O)c1cc(C)[nH]n1)c1ccco1`, the fluorescence artifact activation is 0.79% (inactive).
The result for `Cc1nn(Cc2c(F)c(F)c(F)c(F)c2F)c(C)c1NC(=O)c1nn(C)c(C)c1Br` reads 0.14% (inactive); that for `COc1ccc(N(C)S(=O)(=O)c2ccc(Cl)c(C(=O)NCCc3ccc(Cl)cc3)c2)cc1`, 35.3% (active).
The result for `COCCn1c(=NC(=O)/C=C/c2ccccc2)sc2cc(NC(C)=O)ccc21` reads 3.82% (inactive); that for `C(=Cc1c[nH]c2ccccc12)c1nccc2ccccc12`, 1.55% (inactive).
The result for `OCCN1CCN(CC(O)COc2ccc(C34CC5CC(CC(C5)C3)C4)cc2)CC1` (stereo not given) reads 32.1% (active); that for `O=C(NCc1ccc(OC(F)(F)F)cc1)c1cccc2c1C(=O)c1ccc(N3CCCCC3)cc1S2(=O)=O`, 0.89% (inactive).
Take `Cn1ncc2c(O/N=C(\N)c3ccc(C(F)(F)F)cc3)ncnc21`: the fluorescence artifact activation is 18.5% (active).
The result for `CCOC(=O)c1c(NC(=O)CSc2nc3cc(Cl)ccc3c(=O)n2Cc2ccco2)sc(C(=O)N(C)C)c1C` reads 0% (inactive).
The result for `COc1ccccc1N1CCN(c2ccc([N+](=O)[O-])cc2Cl)CC1` reads 18.9% (active).
The result for `C[C@H](CO)NC(=O)[C@@H]1C[C@H]1[C@@H](NP(=O)(c1ccccc1)c1ccccc1)c1ccccc1` reads 0.29% (inactive); that for `CCOC(=O)N1CCC(NC(=O)c2cccs2)CC1`, -0.01% (inactive); that for `C=CCOc1ccc(C2C(C(=O)c3cccs3)=C(O)C(=O)N2c2nnc(C)s2)cc1` (stereo not given), 0.1% (inactive).
As to `Fc1ccc(CN2CCCN(C(=S)Nc3ccc(F)cc3)CC2)cc1`, the fluorescence artifact activation is 17.4% (active).
The result for `CCN(CC)c1ccc(/C=C/c2cc(-c3ccccc3)c3ccccc3n2)cc1` reads 3.44% (inactive); that for `CCOc1ccc(C(C(=O)NC2CCCCC2)N(C(=O)Cc2cccs2)c2ccc(-n3cnnn3)c(OC)c2)cc1` (stereo not given), 0.09% (inactive).
The result for `CCSC1=N/C(=C\C=C2/Oc3ccccc3N2CC)C(=O)S1` reads 9.59% (inactive); that for `Cc1ccc(NC(=O)/C(C#N)=C/c2ccc(C)s2)c(C)c1`, 0.06% (inactive).
Consider `COc1ccc(/C(O)=C2\C(=O)C(=O)N(Cc3ccco3)C2c2cc(OC)ccc2OC)cc1` (stereo not given), for which the fluorescence artifact activation is 0.4% (inactive).
The result for `COc1cccc(CNC(=O)CN(C)S(=O)(=O)c2ccc3c(c2)c(=O)n(C)c(=O)n3C)c1` reads 0.24% (inactive); that for `CCCN1C(=O)S/C(=C\c2ccc(N3CCOCC3)o2)C1=O`, 0.73% (inactive).
The result for `O=C(CCc1ccc(S(=O)(=O)NCCc2ccccc2)cc1)N1CCN(Cc2ccc3c(c2)OCO3)CC1` reads -0.04% (inactive); that for `CCCCOc1cccc(C2C(C(=O)c3cccs3)=C(O)C(=O)N2Cc2cccnc2)c1` (stereo not given), -0.01% (inactive); that for `O=C1CCC[C@@H]2Cc3nc4ccc(O)cc4cc3[C@@H]3CCN1[C@H]23`, 1.03% (inactive).
The result for `O=C(COC(=O)C1CCCCC1)Nc1ccc([N+](=O)[O-])cc1` reads 28.8% (active); that for `CCCCNC(=O)Nc1nnc(-c2ccccc2)o1`, 0.13% (inactive); that for `COc1ccccc1NS(=O)(=O)c1cc([N+](=O)[O-])ccc1N/N=C/c1c(C)[nH]c2ccccc12`, 4.83% (inactive).
On to `C=CCN1C=CC(=CC=C(C#N)C#N)C=C1`, for which the fluorescence artifact activation was 251% (active).
Regarding `Cc1cc(N2CCCC2)ccc1/C=C1\NC(=S)N(C)C1=O`, the fluorescence artifact activation is 5.61% (inactive).
The result for `COc1ccc2nc3ccccc3nc2c1NC(=O)c1ccc(Br)cc1` reads 59.2% (active); that for `Cc1ccc(-c2nc(C)sc2CC(=O)O)cc1`, 14.7% (active); that for `CCCC(=O)Nc1ccc(-c2cnc(-c3ccc(NC(=O)CCC)cc3)nc2)cc1`, 0.08% (inactive).
The result for `CCN(CC)C(=O)Cn1c(C)c(/C=C/c2cc[n+](C)cc2)c2ccccc21` reads 0.06% (inactive).
For `CCOC(=O)c1ccc[n+](CC(=O)Nc2cc(C(F)(F)F)ccc2Cl)c1`, the fluorescence artifact activation is 2.39% (inactive).
The result for `COc1cc(C(=O)Nc2ccc(Cl)c(C(F)(F)F)c2)cc(OC)c1OC` reads 0.1% (inactive); that for `O=[N+]([O-])c1ccc(C2=NN(c3ccccc3)C(c3ccco3)C2)cc1` (stereo not given), -0.01% (inactive); that for `CCN(CC)c1ccc2cc(C=O)c(=O)oc2c1`, 5.57% (inactive).
The result for `CCC(c1nnnn1C1CCCCC1)N1CCN(C(=O)c2ccco2)CC1` (stereo not given) reads 6.69% (inactive).
With `Cc1cc(/C=C2\SC(=S)N(Cc3ccco3)C2=O)c(C)n1-c1cccnc1`, the fluorescence artifact activation was 10.8% (inactive).
The result for `COc1ccc(/C=C2\Oc3cc(OCC(=O)N4CCC[C@H]4CO)ccc3C2=O)c(OC)c1` reads 0.23% (inactive).
The result for `Cc1ccccc1C(=O)NCCCc1ccccc1` reads 0.02% (inactive).
